Hits are enriched below; roughly 1.9% of the tested compounds scored in any of these assays.
PLCb3 inh: human PLC-beta3 inhibitors, primary screen, biochemical, fluorescence. hit rate 0.18% among 370,000. 1-phosphatidylinositol 4,5-bisphosphate phosphodiesterase beta-3 (Homo sapiens), Q01970. inhibition, % at 12.2 µM. Purified PLC-beta3, fluorogenic substrate; in the data active = inhibition above about 11%;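 note: 0% = median of compound wells on plate and 100% = full blocker control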
TbMetRS inhib: T. brucei MetRS inhibitors, primary screen, biochemical, luminescence. methionyl-tRNA synthetase (Trypanosoma brucei brucei). hit rate 0.4% among 360,000. purified T. brucei MetRS, ATP depletion, Kinase-Glo luminescence. inhibition, % at 11.9 µM;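 active = inhibition above a per-plate cutoff of the control wells' mean inhibition plus 3 SD, cut at about 5.5% in these data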;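 note: 0% = DMSO wells median and 100% = median of wells with control inhibitor compound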
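Material: parasite MetRS enzyme / Replication: singlicate, one well per compound / Signal: luminescence of leftover ATP / Schedule: 2 h aminoacylation at 25 °C after 15 min preincubation / Medium: HEPES-MgCl2-KCl buffer plus DTT, spermine, BSA, pyrophosphatase / Doses: 11.9 µM single point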
PLCg1 inh: PLC-gamma1 enzyme inhibitors, primary screen, biochemical, fluorescence, purified enzyme | fluorogenic substrate | inhibition, % at 12.2 µM | hit rate 0.84% among 370,000; in the data active = inhibition above about 9.5%
HGIII-sPLA2 inh: human group III sPLA2 inhibitors, primary screen, biochemical, QFRET, BODIPY PC-A2 liposome substrate; AID 743126, 2013; hit rate 0.56% among 370,000; QFRET BODIPY PC-A2 liposome hydrolysis, fluorescence; inhibition, % at 12.2 µM;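 active = inhibition above mean plus 3 SD of compounds lying within the high and low control bounds, cut at about 19% in these data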;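 note: 0% = median of test compound wells and 100% = no enzyme DMSO wells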
* = called active by the depositor; i = inactive; · = no result given.

SMILES	PLCb3 inh	TbMetRS inhib	PLCg1 inh	HGIII-sPLA2 inh
COc1ccc(OC)c(CN2C(=O)CSCC2(C)C(=O)NCc2ccccc2)c1 (stereo not given)	11.7*	0.3	2.6	1.3
CCOc1ccc(CN(C)C(=O)c2ccc(S(=O)(=O)N(C)c3ccccc3OC)cc2)cc1	-2.4	-0.6	10.1*	-16.4
COc1ccc(/C=C2/C(=O)N(c3ccccc3)N=C2C)cc1OC	9.6	1.2	18.5*	2.0
CN(CC(=O)Nc1ccc(Cl)cc1)C(=O)Cn1[nH]c(=O)c2ccccc2c1=O	-5.6	-0.3	9.8*	0.3
CN[C@H]1C[C@H]2c3cc(-c4ccc5c(c4)OCO5)ccc3CCN2C[C@H]1[C@H](C)O	1.7	·	0.0	0.0
COC(=O)c1cc(-c2cccs2)c(=O)n2c1CCC2	-231.8	·	-174.3	0.3
COc1ccc2c(c1)OC[C@H]1[C@H]2N2C(=O)c3ccc(F)cc3NC(=O)[C@@]2(C)[C@H]1c1ccccc1	-7.6	-0.5	-3.3	38.2*
O=C(Nc1ccc(Nc2cccnc2)cc1)c1c[nH]c2ccccc12	-157.6	·	-124.6	25.5*
CC(C)(C)C1CCc2[nH]nc(C(=O)O)c2C1 (stereo not given)	10.1	-0.1	14.6*	0.5
CN(C)c1ccc(C=c2c3ccccc3n3c2cc(-c2ccc(Cl)cc2)[n+]3C)cc1	-100.1	0.1	-73.3	47.6*
Fc1cccc(/C=N/Nc2ccc3ccccc3n2)c1	-3.4	-0.3	-0.5	20.0*
C=CCN1C(=O)[C@@H](CC(=O)N2CCOCC2)[C@]2(C(=O)OC)CCCCC=C12	-2.4	·	2.5	8.9
O=C(Cn1cc[n+](Cc2ccccc2)c1)c1ccc([N+](=O)[O-])cc1	5.0	-0.8	10.6*	-6.8
CCNC(=S)NNC(=O)c1ccccn1	5.2	-0.4	0.0	3.9
O=C(CCCc1ccccc1)Nc1cccnc1Cl	11.6*	-0.5	2.8	5.4
Cc1ccnc(Sc2ccc([N+](=O)[O-])cc2[N+](=O)[O-])n1	5.8	-0.1	5.8	1.1
COC(=O)C1=C(C)N(Cc2ccc(C(F)(F)F)cc2)C(=NCc2ccc(C(F)(F)F)cc2)NC1c1ccccc1 (stereo not given)	5.1	·	3.4	-10.5
Oc1ccc(C[C@@H]2CNCCN2CCc2cc(C(F)(F)F)cc(C(F)(F)F)c2)cc1	2.8	-0.6	2.4	1.5
CC(C)C(=O)Nc1cccc(NC(=O)c2cc3ccccc3o2)c1	0.8	-0.4	0.4	-2.5
CC(C)(C)c1ccc(-c2nnc(SCC(=O)Nc3ccc4cn[nH]c4c3)n2-c2ccc(Cl)cc2)cc1	5.3	·	5.3	6.9
COc1ccc(C(=O)Oc2ccc(C(=S)N3CCOCC3)cc2)cc1	8.4	-0.1	13.0*	10.3
Cc1cccc(NC(=S)NNC(=O)c2ccco2)c1	2.0	-0.2	3.1	16.7
Cc1ccccc1C(=O)N[C@H](C(=O)N1CCC[C@H]1C(=O)NCCc1ccccc1Cl)c1ccccc1	0.5	·	-1.0	-7.7
O=C(N[C@H](Cc1ccccc1)C(=O)NCc1ccccn1)[C@H]1O[C@@H](n2ccc(=O)[nH]c2=O)[C@H](O)[C@@H]1O	4.4	·	1.3	4.0
COCCn1c(SCC(=O)Nc2ccccc2)nc2c1c(=O)[nH]c(=O)n2C	2.5	-1.0	9.8*	4.1
SMILES	PLCb3 inh	TbMetRS inhib	PLCg1 inh	HGIII-sPLA2 inh
CCCCCOC(=O)c1c(N)n(CCOC)c2nc3ccccc3nc12	i	0.4	i	-13.5
O=C(CN1C(=O)/C(=C\c2ccco2)SC1=S)Nc1ccc(O)cc1C(=O)O	-26.0	0.8	32.9*	-24.1
Cc1ccc2nc(-c3ccc(NC(=O)c4ccco4)cc3)[nH]c2c1	·	-0.5	·	·
O=C(NCCc1ccc(Cl)cc1)Nc1cccc(Cl)c1	1.2	7.0*	3.1	-22.0
COc1ccc(C(=S)N2CCN(c3cccc(Cl)c3)CC2)cc1	5.2	3.3	-0.3	20.1*
COc1ccccc1CN1CC(C(=O)N(C)CCc2ccccn2)CCC1=O (stereo not given)	13.3*	0.0	5.6	3.5
c1ccc(CNc2nc(NCc3ccccc3)c3ccccc3n2)cc1	·	6.5*	·	·
O=S1(=O)c2ccc(N3CCCC3)cc2Oc2ccccc2CN1Cc1cn(Cc2ccccc2C(F)(F)F)nn1	-4.8	·	-0.6	13.1
CCn1c(/N=C/c2ccccc2NS(=O)(=O)c2ccc(C)cc2)nc2ccccc21	·	6.5*	·	·
CCOC(=O)Cc1nc(N2CCN(Cc3cccc4c3OCO4)CC2)c2c(C)c(C(=O)OCC)sc2n1	-4.4	·	-5.5	-10.3
